From ChEMBL document CHEMBL4842312, “Phenoxazine nucleoside derivatives with a multiple activity against RNA and DNA viruses” (Eur J Med Chem, 2021) come the findings set out here.

One series concerns HEL. As to the kind of experiment: Cytotoxicity against human HEL cells assessed as reduction in cell viability measured after 3 days by beckman coulter counting method. The series is classed as cell-based. The conditions noted are these: 72 h, time 3 day. In short, it runs like this:
(§1)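 Cells were seeded at 5 × 10³/well, grown 24 h, then exposed to compound from 100 μM downward for 3 days at 37 °C. Cell number was counted with a Coulter counter.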

In a further series the test system is Influenza A virus. In words: Antiviral activity against Influenza A virus (H1N1) infected in MDCK cells assessed as reduction in cytopathic effect preincubated with cells for 1 hrs followed by viral addition and measured after 24 hrs by Reed-Muench method. In kind it is functional, organism-based. In outline:
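MDCK monolayers were pre-incubated 1 h at 37 °C with 3-fold compound dilutions (from 2 mg/mL DMSO stock), then infected at MOI 1 for 24 h. Supernatant yield was titrated by 10-fold dilutions on fresh MDCK for 72 h. Titre was read by hemagglutination with 1% chicken erythrocytes and calculated by Reed-Muench as TID50 per 100 μL.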

A short description of series [1]: Selectivity index, ratio of CC50 for pig PEK cells to EC50 for Antiviral activity against Tick-borne virus encephalitis infected in pig PEK cells. The series is classed as toxicity, cell-based. The following applies: read-out: Ratio CC50/EC50.
The test system of a further series is Chikungunya virus. As to the kind of experiment: Antiviral activity against Chikungunya virus infected in African green monkey Vero cells assessed as reduction in virus plaque formation preincubated with virus for 1 hr followed by cell infection and measured after 1 hr by crystal violet staining based assay. In kind it is functional, organism-based.
Series [2] has as its system Human betaherpesvirus 5. As to the kind of experiment: Antiviral activity against Human cytomegalovirus Davis. In kind it is functional, organism-based. The conditions noted are these: Human betaherpesvirus 5, Davis. In short, it runs like this:
(§2)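 Confluent HEL cultures received 100 CCID50 or 20 PFU of virus, with 2 h adsorption before inoculum removal. Cells were then incubated with compound from 100 μM downward. Cytopathicity or plaques were scored once untreated infected controls reached completion.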

For series [3], the system named is Human alphaherpesvirus 3. As to the kind of experiment: Antiviral activity against thymidine kinase positive Varicella zoster virus. The series is classed as functional, organism-based. In short, it runs like this:
as §2

Series [4] is described as follows: Selectivity index, ratio of CC50 for pig PEK cells to EC50 for Antiviral activity against Powassan virus infected in pig PEK cells. The series is classed as toxicity, cell-based. The conditions noted are these: read-out: Ratio CC50/EC50.
The test system of a further series is Powassan virus. As to the kind of experiment: Antiviral activity against Powassan virus infected in pig PEK cells assessed as reduction in virus plaque formation preincubated with virus for 1 hr followed by cell infection and measured after 1 hr by crystal violet staining based assay. In kind it is functional, organism-based.
For the next series, the system named is MDCK. As to the kind of experiment: (§3) Cytotoxicity in dog MDCK cells assessed as reduction in cell viability measured after 3 days by beckman coulter counting method. In kind it is cell-based, Canis lupus familiaris. The following applies: mdck, 72 h, time 3 day. In short, it runs like this: as §1
A short description of series [5]: Cytotoxicity in pig PEK cells assessed as reduction in cell viability measured after 5 days by resazurin dye based assay. More on the design: species or system Sus scrofa, Kidney. The conditions noted are these: 120 h, time 5 day. In outline: (§4)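 Cells (about 10⁵/well, 5% FBS) were added to two-fold compound dilutions (eight concentrations from 100 μM; DMSO control) and held 5 days at 36.5 °C in CO2. Medium was then replaced with resazurin (25 μg/mL) for 4 h and stopped with SDS. Fluorescence was read at Ex 525 / Em 580–640 nm, with background wells without resazurin subtracted. Done in two replicates; CC50 calculated.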

For series [6], the system named is Tick-borne encephalitis virus. In words: Antiviral activity against Tick-borne encephalitis virus infected in pig PEK cells assessed as reduction in virus plaque formation preincubated with virus for 1 hr followed by cell infection and measured after 1 hr by crystal violet staining based assay. The series is classed as functional, organism-based.
The test system of a further series is HEp-2. In words: Cytotoxicity in human Hep2 cells assessed as reduction in cell viability measured after 3 days by beckman coulter counting method. The series is classed as functional. The conditions noted are these: HEp-2, 72 h, time 3 day. In outline: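 Hep2 cells seeded at 5 × 10³ cells/well and allowed to grow 24 h, then exposed to compound dilutions starting at 100 μM for 3 days at 37 °C. Cell number measured by Coulter counter.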

Series [7] can be described thus: Selectivity index, ratio of CC50 for human HEL cells to EC50 for Antiviral activity against Human cytomegalovirus AD169. The series is classed as toxicity. The following applies: read-out: Ratio CC50/EC50.
A further series has as its system Vero. In words: (§5) Cytotoxicity in African green monkey Vero cells assessed as reduction in cell viability measured after 5 days by resazurin dye based assay. The following applies: chlorocebus sabaeus, vero, 120 h; time 5 day. In outline: as §4
The nature of series [8]: Selectivity index, ratio of CC50 for pig PEK cells to EC50 for Antiviral activity against Omsk hemorrhagic fever virus infected in pig PEK cells. The series is classed as toxicity, cell-based. The conditions noted are these: read-out: Ratio CC50/EC50.
Series [9] has as its system Respiratory syncytial virus. As to the kind of experiment: Antiviral activity against Respiratory syncytial virus assessed as reduction in virus-induced cytopathic effect by MTS assay. The conditions noted are these: human respiratory syncytial virus. In kind it is functional, organism-based.
The next series relates to SARS-CoV-2. In words: Antiviral activity against SARS COV-2 infected in monkey vero cells assessed as reduction in virus-induced cytopathic effect preincubated with virus for 1 hr followed by cell infection and measured after 5 days by microscopic analysis. The series is classed as functional, organism-based. The conditions noted are these: Severe acute respiratory syndrome coronavirus 2, Vero.

The subject of series [10] is Human alphaherpesvirus 3. In words: Antiviral activity against thymidine kinase deficient Varicella zoster virus. In kind it is functional, organism-based. In short, it runs like this:
as §2

In series [11] the test system is Omsk hemorrhagic fever virus. As to the kind of experiment: Antiviral activity against Omsk hemorrhagic fever virus infected in pig PEK cells assessed as reduction in virus plaque formation preincubated with virus for 1 hr followed by cell infection and measured after 1 hr by crystal violet staining based assay. In kind it is functional, organism-based.
For series [12], the system named is Human betaherpesvirus 5. As to the kind of experiment: Antiviral activity against Human cytomegalovirus AD169. In kind it is functional, organism-based. The following applies: Human betaherpesvirus 5, AD169. In short, it runs like this: as §2
A short description of series [13]: Selectivity index, ratio of CC50 for African green monkey Vero cells to EC50 for Antiviral activity against Chikungunya virus infected in African green monkey Vero cells. The series is classed as toxicity. The conditions noted are these: read-out: Ratio CC50/EC50.
Series [14] is described as follows: Selectivity index, ratio of CC50 for human HEL cells to EC50 for Antiviral activity against Human cytomegalovirus Davis. The series is classed as toxicity. The conditions noted are these: read-out: Ratio CC50/EC50.
A short description of series [15]: as §3. In kind it is cell-based, Canis lupus familiaris. The following applies: MDCK cells, time 3 day. In outline:
as §1

Series [16] in a line: Selectivity index, ratio of CC50 for human Hep2 cells to EC50 for Respiratory syncytial virus. The series is classed as toxicity. The conditions noted are these: read-out: Ratio CC50/EC50.
Series [17] in a line: as §5. The following applies: chlorocebus sabaeus, Vero cells; time 5 day. In outline:
as §4

For series [18], the system named is Human alphaherpesvirus 3. In words: Antiviral activity against Varicella zoster virus assessed as inhibition of viral replication. In kind it is functional, organism-based.

Consider `COc1ccc(C(OCCOCn2cc3c(nc2=O)N(C)c2ccccc2O3)(c2ccccc2)c2ccc(OC)cc2)cc1`, for which the CC50 (with HEL; in the series with MDCK; in [5]; in the series on HEp-2; with Vero) was more than 100 µM each time. Moreover, the EC50 is 79 µM with Influenza A virus; 6.1 µM with Chikungunya virus; 44.7 µM in the series with Human betaherpesvirus 5 [2]; more than 20 µM in the series on Human alphaherpesvirus 3 [3]; 8 µM with Powassan virus; 16 µM in series [6]. The EC50 is more than 100 µM in series [9]; more than 100 µM in the series with SARS-CoV-2; more than 20 µM with Human alphaherpesvirus 3 [10]; 3.1 µM in series [11]; 48.9 µM in the series on Human betaherpesvirus 5 [12]. Also, the selectivity ratio in series [1] was more than 6; in series [4] it was more than 12; in [7] it was more than 2; in [8], more than 32; in series [13], more than 16; in series [14], more than 2.
For the compound `COc1ccc(C(OCCOCn2cc3c(nc2=O)Nc2ccccc2O3)(c2ccccc2)c2ccc(OC)cc2)cc1`, the CC50 (with HEL; with MDCK; in series [5]; in the series on HEp-2; with Vero) was more than 100 µM each time. Besides, the EC50 was 14 µM with Influenza A virus; more than 50 µM with Chikungunya virus; more than 100 µM with Human betaherpesvirus 5 [2]; more than 100 µM with Human alphaherpesvirus 3 [3]; 21 µM in the series on Powassan virus; 36 µM in [6]. Moreover, the EC50 was more than 100 µM in series [9]; more than 100 µM in the series with SARS-CoV-2; more than 100 µM in the series on Human alphaherpesvirus 3 [10]; 21.4 µM in series [11]; more than 100 µM with Human betaherpesvirus 5 [12]. Further, the selectivity ratio was more than 2 in series [1], more than 5 in series [4] and more than 4 in series [8].
With `O=c1nc2c(cn1[C@H]1C=C[C@@H](O)C1)Oc1ccccc1N2`, the CC50 in the series on HEL is more than 100 µM; in the series with HEp-2 it was 80 µM. Besides, the EC50 in the series with Human betaherpesvirus 5 [2] was more than 100 µM; in the series on Human alphaherpesvirus 3 [3], more than 100 µM; in series [9], 11 µM; with SARS-CoV-2, more than 100 µM; with Human alphaherpesvirus 3 [10], 64.4 µM; in the series with Human betaherpesvirus 5 [12] it was more than 20 µM. For the same compound, the CC50 at 72 h in series [15] is more than 100 µM. The selectivity ratio in [16] was determined as 7. In addition, in series [17], the CC50 at 120 h was more than 100 µM.
Consider `CN1c2ccccc2Oc2cn(COCCO)c(=O)nc21`, for which the CC50 (in the series on HEL; in the series with MDCK; in series [5]; in the series on HEp-2; with Vero) was more than 100 µM each time. The EC50 is 33 µM in the series with Influenza A virus; 15 µM with Chikungunya virus; more than 100 µM with Human betaherpesvirus 5 [2]; more than 100 µM with Human alphaherpesvirus 3 [3]; 13.5 µM in the series with Powassan virus; 16 µM in series [6]. Further, the EC50 in [9] was more than 100 µM; with SARS-CoV-2, more than 100 µM; in the series with Human alphaherpesvirus 3 [10] it was more than 100 µM; in series [11], 4.5 µM; in the series on Human betaherpesvirus 5 [12], more than 100 µM. Moreover, the selectivity ratio in series [1] was more than 6; in series [4], more than 7; in [8], more than 22; in series [13], more than 6.
On to `Nc1nc2c(ncn2COCCO)c(=O)[nH]1` [ACYCLOVIR], for which the CC50 in the series on HEL is more than 300 µM. The EC50 with Human alphaherpesvirus 3 [18] came to 0.009 µM.
`O=c1[nH]c(=O)n([C@H]2C[C@H](O)[C@@H](CO)O2)cc1/C=C/Br` [BRIVUDINE]: the CC50 in the series with HEL was more than 300 µM. The EC50 is 0.034 µM in the series with Human alphaherpesvirus 3 [3], 3.4 µM in the series with Human alphaherpesvirus 3 [18] and 0.42 µM in the series on Human alphaherpesvirus 3 [10].
